Bioassay records (PubChem)
SENP8 block-1: SENP8 protease inhibitors, primary screen, biochemical, luminescence. Sentrin-specific protease 8 (Homo sapiens), Q96LD8. purified SENP8, Z-RLRGG-aminoluciferin cleavage. inhibition, % at 10 µM. AID 2540, 2010. 330,000 compounds, 1.2% hits; in the data active = inhibition above about 50%
Target sequence (Q96LD8 whole entry, looked up): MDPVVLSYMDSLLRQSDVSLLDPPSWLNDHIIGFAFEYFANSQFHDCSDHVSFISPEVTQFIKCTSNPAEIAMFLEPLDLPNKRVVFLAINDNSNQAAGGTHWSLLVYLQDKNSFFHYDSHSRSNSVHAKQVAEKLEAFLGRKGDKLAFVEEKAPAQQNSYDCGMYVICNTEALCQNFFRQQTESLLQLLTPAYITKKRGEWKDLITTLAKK
SENP7 block: SENP7 protease inhibitors, primary screen, biochemical, luminescence, uHTS; Sentrin-specific protease 7 (Homo sapiens), Q9BQF6; recombinant SENP7, Z-RLRGG-aminoluciferin luminescence, 40 min; inhibition, % at 5 µM; 330,000 compounds, 1.5% hits; AID 434973, 2010;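 active = inhibition above about 50% at the single test dose, limit read from the data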;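 also: plate controls were DMSO with enzyme for no effect and no enzyme buffer wells for full effect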
SENP8 block-2: human SENP8 protease inhibitors, primary screen, biochemical, fluorescence, Nedd8 protein substrate, uHTS; Sentrin-specific protease 8 (Homo sapiens), Q96LD8; recombinant SENP8; inhibition, % at 20 µM; 360,000 compounds, 0.64% hits; in the data active = inhibition mostly above about 40%, no sharp cut-off; inactive = mostly below about 27%
SENP6 block: SENP6 protease inhibitors, primary screen, biochemical, luminescence, uHTS; AID 2599, 2010; Sentrin-specific protease 6 (Homo sapiens), Q9GZR1; inhibition, % at 10 µM; Recombinant SENP6 catalytic domain, aminoluciferin luminescence; 330,000 compounds, 1.8% hits;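 active = inhibition above about 50% at the single tested dose, limit read from the data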;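 also: plate controls were DMSO wells with enzyme for no effect and DMSO wells lacking enzyme for full effect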
Platelet DG rel: inhibitors of platelet dense granule secretion, primary screen, cell-based, MLPCN, human platelets; human platelet-rich plasma, SFLLRN dense granule ATP release, luminescence; inhibition, %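 (compounds screened at 7.5 µM in platelet-rich plasma)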; 300,000 compounds, 0.22% hits; AID 1663, 2009;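 active = mean replicate score, as percent of positive control, at or above 50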
SENP1 FRET inh: human SENP1 catalytic domain inhibitors, primary screen, biochemical, FRET, uHTS; inhibition, % at 10 µM; 360,000 compounds, 0.21% hits; recombinant SENP1 catalytic domain, CyPet-SUMO1-YPet FRET cleavage;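 active = inhibition at least 30% at 10 µM, raw YFP signal under a set limit, fluorescence ratio 0.5 to 1.5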;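 also: 0% = enzyme with DMSO and 100% = no enzyme wells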
Target sequence (Q9P0U3 419-644 limits assumed): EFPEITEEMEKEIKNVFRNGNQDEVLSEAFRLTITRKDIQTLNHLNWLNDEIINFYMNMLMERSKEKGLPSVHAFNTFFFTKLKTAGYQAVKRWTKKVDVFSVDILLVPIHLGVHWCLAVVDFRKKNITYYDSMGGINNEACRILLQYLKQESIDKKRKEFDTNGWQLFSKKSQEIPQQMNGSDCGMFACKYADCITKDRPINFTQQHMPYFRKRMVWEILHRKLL
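Compound: 10 µM single point, 0.5% DMSO; Test system: hSENP1 catalytic domain, recombinant; Timing: 50 min reaction at room temperature; Technique: FRET, CFP and YFP emission; Control set: no-enzyme wells low, DMSO-plus-enzyme wells high control.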
SENP8 confirm: SENP8 protease inhibitors, retest, confirmation, biochemical, luminescence, single concentration; shares compounds with SENP7 block; Recombinant SENP8, Z-RLRGG-aminoluciferin luminescence, 60 min; inhibition, % at 12.5 µM; 6,200 compounds, 40% hits; AID 488912, 2010;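 active = mean inhibition across replicates above about 50%, limit read from the data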
SENP6 conf: SENP6 protease inhibitors, confirmation, biochemical, luminescence, single concentration | shares compounds with SENP7 block | recombinant SENP6, Z-RLRGG-aminoluciferin luminescence | inhibition, % at 12.5 µM | 6,200 compounds, 58% hits
SENP7 conf: SENP7 protease inhibitors, retest, confirmation, biochemical, luminescence, single concentration; shares compounds with SENP7 block; recombinant SENP7, Z-RLRGG-aminoluciferin luminescence, 40 min; inhibition, % at 12.5 µM; 6,200 compounds, 69% hits; AID 488917, 2010
Casp3 SENP sel: caspase-3 protease inhibitors, confirmation, selectivity assay for SENP inhibitor project, biochemical, single concentration; 6,200 compounds, 60% hits; AID 488918, 2010; inhibition, % at 12.5 µM; shares compounds with SENP7 block; purified caspase-3, Z-DEVD-aminoluciferin luminescence, 60 min;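 active = mean inhibition above about 50%, limit read from the data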;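 also: plate controls were enzyme with DMSO for no effect and wells without caspase-3 for full effect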
Target sequence (P42574 28-227 limits assumed): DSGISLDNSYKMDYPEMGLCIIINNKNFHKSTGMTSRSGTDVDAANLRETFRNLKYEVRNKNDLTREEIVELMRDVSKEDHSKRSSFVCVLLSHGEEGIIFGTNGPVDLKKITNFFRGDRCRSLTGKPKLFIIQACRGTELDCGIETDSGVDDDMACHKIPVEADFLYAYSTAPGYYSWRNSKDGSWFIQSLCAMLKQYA
SENP luc ctr: luminescence interference (SENP counter-screen). shares compounds with SENP7 block. Pre-incubated SENP8/Z-RLRGG-aminoluciferin, luciferase luminescence interference. inhibition, % at 12.5 µM. 6,200 compounds, 39% hits. AID 488919;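 active = mean inhibition above about 50% when retested at one dose, limit read from the data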;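 also: plate controls were DMSO wells with completed reaction for no effect and substrate without enzyme for full effect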
The depositor's hits bear a star; i = inactive; x = no result given. An excerpt weighted towards active compounds, which were near 2.6% of everything screened.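 The calls were made as follows, unless noted: active = mean inhibition above about 50% in the one-dose retest (limit read from the data); inactive = the rest.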

SMILES | SENP8 block-1 | SENP7 block | SENP8 block-2 | SENP6 block | Platelet DG rel | SENP1 FRET inh | SENP8 confirm | SENP6 conf | SENP7 conf | Casp3 SENP sel | SENP luc ctr
CCCCNC(=O)c1sc(=S)n2c1[nH]c(=O)c1ccccc12 | 21 | -1 | 29 | 85* | 4 | -1 | 49 | 41 | 17 | 3 | 21
O=C(NCCc1ccc(Cl)cc1)c1ccc2[nH]c(=O)c(=O)[nH]c2c1 | -5 | -3 | -270 | -8 | 0 | -1 | x | x | x | x | x
c1ccc(C2CSc3ccccc3N2)cc1 (stereo not given) | 47 | 35 | -13 | 72* | -3 | 16 | 4 | 8 | 8 | 23 | 15
O=C(CSc1ccccn1)c1ccc2c(c1)OCO2 | 54* | 73* | 12 | 84* | 1 | 1 | 41 | 70* | 92* | 84* | 75*
CN(C(=O)c1ccc(NC(=O)c2ccco2)cc1)c1ccccc1 | 61* | 81* | 5 | 81* | 40 | 1 | 13 | 69* | 87* | 88* | 72*
O=C(CSCc1ccco1)N1CCc2ccccc21 | 34 | 33 | 14 | 57* | 0 | 1 | 47 | 45 | 79* | 68* | 58*
Cc1ccc(NC(=O)COc2ccc3c(c2)OCO3)c(Cl)c1 | 0 | 62* | 14 | 21 | x | -1 | 12 | 6 | 7 | 4 | -2
COc1cccc(-c2nc(=S)c3c(o2)CCCC3)c1 | 34 | 0 | 10 | 65* | -6 | 1 | 38 | 21 | 60* | 28 | 25
COC(=O)c1cc(=O)nc(NN=Cc2ccc(OC)cc2)s1 | x | x | 11 | x | x | 16 | x | x | x | x | x
CCOc1ccccc1NC(=O)C1CCN(S(=O)(=O)c2ccc(OC)c(OC)c2)CC1 | 2 | 71* | 15 | -9 | 2 | 0 | 2 | 6 | 7 | 4 | 3
c1ccc(-n2nnc(-c3nccs3)n2)cc1 | 77* | 77* | -2 | 82* | 9 | -19 | 71* | 82* | 97* | 92* | 71*
Cc1ccc(Nc2ccc(C(=O)O)cc2N)cc1 | 94* | 98* | x | 98* | -3 | x | 98* | 99* | 102* | 89* | 97*
CCn1nc(C)c(Br)c1Nc1ccc(Br)cc1 | -4 | -2 | 8 | -5 | -8 | 1 | x | x | x | x | x
CCc1cccc(N(C(=O)c2csnn2)C(C(=O)NC2CCCCC2)c2ccncc2)c1 (stereo not given) | 0 | 6 | 8 | 0 | -4 | -2 | x | x | x | x | x
COc1ccc(CNCCS(=O)(=O)NN2CCOCC2)cc1 | x | 1 | 4 | x | x | 2 | x | x | x | x | x
c1ccc(Cc2ccc(OCCn3cncn3)cc2)cc1 | -6 | -6 | 21 | -5 | 4 | -1 | x | x | x | x | x
Cc1cc(S(=O)(=O)NCCCN2CCOCC2)ccc1Br | -1 | -6 | 5 | -7 | x | 2 | x | x | x | x | x
COc1cccc(/C=N/Nc2ccc([N+](=O)[O-])cc2)c1O | 61* | 78* | -69 | 70* | 4 | -23 | 20 | 67* | 98* | 50* | 5
C/C(=N\OC(=O)c1ccc(Cl)c(Cl)c1)c1sc(C)nc1C | 29 | 49 | 19 | 51* | 0 | 2 | 22 | 17 | 33 | 35 | 3
S=C(Nc1ccc2nsnc2c1)N1CCCCCC1 | 89* | 53* | -149 | 93* | 5 | -28 | 20 | 30 | 17 | 46 | 58*
C/C(=N/OC(=O)c1ccccc1Br)c1ccc(C)cc1 | 44 | 30 | 6 | 61* | 6 | 2 | 28 | 31 | 72* | 23 | 11
COc1cccc(N/C=C/C(=O)c2ccc(C)cc2)c1 | 95* | 96* | -174 | 91* | 24 | -65 | 96* | 98* | 101* | 94* | 93*
c1ccc(Oc2cc(-n3cccn3)ncn2)cc1 | 41 | 46 | 5 | 54* | 10 | 0 | 3 | 33 | 75* | 68* | 14
CCCCCOc1ccc(CSc2ncn[nH]2)cc1 | 50 | 16 | -17 | 65* | -1 | 1 | 71* | 68* | 86* | 25 | 74*
CN(C)C(=S)Nc1nc2ccccc2s1 | x | x | 10 | x | 6 | 2 | x | x | x | x | x
COCCNC(=O)c1ccc(CS(=O)(=O)c2cccc(C(F)(F)F)c2)o1 | 4 | 5 | 3 | 6 | -1 | -2 | x | x | x | x | x
COCCCN=Cc1c(C)[nH]n(-c2ccc(Br)c(C)c2)c1=O | 4 | 38 | 6 | 53* | 7 | 2 | -3 | -6 | 46 | 26 | 34
CC(C)(C)C(=O)Nc1sc(-c2ccccc2)cc1C(=O)O | 19 | 30 | -194 | 58* | 6 | 3 | 39 | 30 | 70* | 40 | 52*
